Source: ChEMBL document CHEMBL1799953, “Backbone cyclic peptide inhibitors of protein kinase B (PKB/Akt)” (J Med Chem, 2011)
*1 amine or outer side, *2 acyl side, *3 side chain or, on linkers, in order; H or OH if unused. Where a SMILES comes first, the peptide text is derived from it. Bridges are numbered along the chain shown (N, C = ends). [ ]: non-standard residue; d: D form. NGly(3-aminopropyl) = O=C(CN(CCCN[*:3])[*:1])[*:2]; N(2-Aminoethyl)Gly = O=C(CN(CCN[*:3])[*:1])[*:2]; Gly(N-(CH2)6NH2) = NCCCCCCNCC(=O)O; Gly(N(CH2)3NH2) = NCCCNCC(=O)O; hLeu = CC(C)CC[C@H](N)C(=O)O; Nva = CCC[C@H](N)C(=O)O; Dap = NC[C@H](N)C(=O)O; CO = O=C([*:1])[*:2]; Nlys = NCCCCNCC(=O)O

How the values were obtained:
[1] = target: T1, RAC-alpha serine/threonine-protein kinase (Homo sapiens, UniProt P31749); test: Inhibition of Akt using RPRTSSF peptide and [gamma32]ATP at 0.625 uM by cell-free radioactive assay relative to control
[2] = target: T1, RAC-alpha serine/threonine-protein kinase; test: Inhibition of Akt using RPRTSSF peptide and [gamma32]ATP by cell-free radioactive assay
In short: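 Same reaction: HisΔPHPKBEEEFlag (0.005 units), 50 mM Hepes pH 7.4, 0.1 mM EGTA, 0.1% 2-mercaptoethanol, 10 mM magnesium acetate, 3 μM RPRTSSF, 10 μM [γ32P]ATP. Peptide stock concentration determined by UV spectrophotometry; reference peptide run in every assay.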

T1 sequence (P31749 whole entry): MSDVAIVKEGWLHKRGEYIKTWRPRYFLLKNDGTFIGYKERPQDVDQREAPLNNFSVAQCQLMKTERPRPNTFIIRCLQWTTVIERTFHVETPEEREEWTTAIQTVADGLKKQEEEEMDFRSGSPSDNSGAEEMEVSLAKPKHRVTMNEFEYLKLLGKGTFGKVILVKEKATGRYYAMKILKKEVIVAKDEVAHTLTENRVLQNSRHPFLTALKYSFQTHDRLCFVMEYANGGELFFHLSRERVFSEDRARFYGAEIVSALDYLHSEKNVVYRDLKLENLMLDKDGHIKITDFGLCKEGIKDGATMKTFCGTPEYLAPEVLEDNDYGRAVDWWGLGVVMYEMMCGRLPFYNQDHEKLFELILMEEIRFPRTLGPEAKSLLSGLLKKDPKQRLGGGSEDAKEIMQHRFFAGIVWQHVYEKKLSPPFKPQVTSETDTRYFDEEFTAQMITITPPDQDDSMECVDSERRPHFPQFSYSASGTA

SMILES	inhibition [1] [%]	IC50 [2] [nM]
CCC[C@@H]1NC(=O)[C@H](CCCNC(=N)N)NC(=O)CNCCCNC(=O)NCCN(CC(N)=O)C(=O)[C@H](CCC(C)C)NC(=O)[C@H](CN)NC(=O)[C@H](Cc2ccc(O)cc2)NC1=O (H-[NGly(3-aminopropyl)]R[Nva]Y[Dap][hLeu][N(2-Aminoethyl)Gly]-NH2; linker 1-7 via CO)	84	240
CCC[C@H](NC(=O)[C@H](CCCNC(=N)N)NC(=O)CN(CCCN)C(=O)[C@@H](N)CCCNC(=N)N)C(=O)N[C@@H](Cc1ccc(O)cc1)C(=O)N[C@@H](CN)C(=O)N[C@@H](CCC(C)C)C(=O)N(CCCN)CC(N)=O (H-R[Gly(N(CH2)3NH2)]R[Nva]Y[Dap][hLeu][Gly(N(CH2)3NH2)]-NH2)	90	130
CCC[C@H](NC(=O)[C@H](CCCNC(=N)N)NC(=O)CN(CCCN)C(=O)[C@@H](N)CCCNC(=N)N)C(=O)N[C@@H](Cc1ccc(O)cc1)C(=O)N[C@@H](CN)C(=O)N[C@@H](CCC(C)C)C(=O)N(CCCCN)CC(N)=O (H-R[Gly(N(CH2)3NH2)]R[Nva]Y[Dap][hLeu][Nlys]-NH2)	96	128
CCC[C@H](NC(=O)[C@H](CCCNC(=N)N)NC(=O)CN(CCCCN)C(=O)[C@@H](N)CCCNC(=N)N)C(=O)N[C@@H](Cc1ccc(O)cc1)C(=O)N[C@@H](CN)C(=O)N[C@@H](CCC(C)C)C(=O)N(CCCCN)CC(N)=O (H-R[Nlys]R[Nva]Y[Dap][hLeu][Nlys]-NH2)	91	130
CCC[C@H](NC(=O)[C@H](CCCNC(=N)N)NC(=O)CN(CCCCCCN)C(=O)[C@@H](N)CCCNC(=N)N)C(=O)N[C@@H](Cc1ccc(O)cc1)C(=O)N[C@@H](CN)C(=O)N[C@@H](CCC(C)C)C(=O)N(CCCN)CC(N)=O (H-R[Gly(N-(CH2)6NH2)]R[Nva]Y[Dap][hLeu][Gly(N(CH2)3NH2)]-NH2)	87	110
